Measured values from different studies.
Each line is one published result; the experiments were not run side by side. ≈ marks a conversion by molar mass, not a printed value.

SMILES | target or system | test | system | conditions | measurement | value
C=CC(=O)NC1CCN(c2ncc3ncnc(Nc4ccc(Oc5ccc6c(c5)ncn6C)c(C)c4)c3n2)CC1 | SW837 | cell growth or viability |  |  | EC50 | 21500 µM
CN(C)c1cc(NC(=O)Cc2ccncn2)c(O)c2c1C[C@H]1C[C@H]3[C@H](N(C)C)C(O)=C(C(N)=O)C(=O)[C@@]3(O)C(O)=C1C2=O | Mycobacteroides abscessus | microbial growth, resazurin | ATCC19977 |  | IC50 | 0.59 µg/mL
COc1cc(C#CC(=O)c2ccccc2OC)ccc1O | Pseudomonas aeruginosa | microbial growth, absorbance |  | 10 µM, 24 h | activity vs control | 91%
O=C1CC[C@H](N2Cc3cc(N4CCN(CC5CCN(c6ccc([C@@H]7c8ccc(O)cc8CC[C@@H]7c7ccccc7)cc6)CC5)CC4)ccc3C2=O)C(=O)N1 | T47D | cell growth or viability, ATP luminescence |  | 5 days | GI50 | 0.0045 µM
O=C(NO)c1ccc(CNc2nc3cccc(-c4ccc5c(c4)OCO5)n3n2)cc1 | T47D | cell growth or viability, SRB |  |  | GI50 | 0.43 µM
CN(C)c1cc(NC(=O)Cc2cscn2)c(O)c2c1C[C@H]1C[C@H]3[C@H](N(C)C)C(O)=C(C(N)=O)C(=O)[C@@]3(O)C(O)=C1C2=O | Mycobacteroides abscessus | microbial growth, resazurin | ATCC19977 |  | IC50 | 0.23 µg/mL
COc1cc(C#CC(=O)C2CCCCC2)ccc1O | Pseudomonas aeruginosa | microbial growth, absorbance |  | 10 µM, 24 h | activity vs control | 81%
C=C(F)C(=O)N1CCN(c2nc(OC[C@@H]3CCCN3C)nc3c2CCN(c2cccc4cccc(Cl)c24)C3)C[C@@H]1CC#N | SW837 | cell growth or viability, ATP luminescence |  | 3D culture | IC50 | 0.00577 µM
CN(C)c1cc(NC(=O)Cc2cccnc2)c(O)c2c1C[C@H]1C[C@H]3[C@H](N(C)C)C(O)=C(C(N)=O)C(=O)[C@@]3(O)C(O)=C1C2=O | Mycobacteroides abscessus | microbial growth, resazurin | ATCC19977 |  | IC50 | 1.29 µg/mL
O=C(CO/N=c1\cc2n(-c3ccc(Cl)cc3)c3ccccc3nc-2cc1Nc1ccc(Cl)cc1)NCc1ccc(C(F)(F)F)cc1 | Mycobacteroides abscessus | microbial growth |  | clinical isolate | MIC | > 30 µM
Cc1cccc(C(=O)C#Cc2ccc(F)c(F)c2)c1 | Pseudomonas aeruginosa | microbial growth, absorbance |  | 100 µM, 24 h | activity vs control | 100%
CO/N=c1\cc2n(-c3ccc(Cl)cc3)c3ccccc3nc-2cc1Nc1ccc(Cl)cc1 | Mycobacteroides abscessus | microbial growth |  | clinical isolate | MIC | > 30 µM
CN(C)c1cc(NC(=O)Cc2cncnc2)c(O)c2c1C[C@H]1C[C@H]3[C@H](N(C)C)C(O)=C(C(N)=O)C(=O)[C@@]3(O)C(O)=C1C2=O | Mycobacteroides abscessus | microbial growth, resazurin | ATCC19977 |  | IC50 | 0.74 µg/mL
COc1cc(C#CC(=O)c2cccc(Cl)c2)ccc1O | Pseudomonas aeruginosa | microbial growth, absorbance |  | 10 µM, 24 h | activity vs control | 102%
O=C(CO/N=c1\cc2n(-c3ccc(Cl)cc3)c3ccccc3nc-2cc1Nc1ccc(Cl)cc1)NCc1ccc2c(c1)CCO2 | Mycobacteroides abscessus | microbial growth |  | clinical isolate | MIC | > 30 µM
COc1cc(C#CC(=O)C(C)C)ccc1O | Pseudomonas aeruginosa | microbial growth, absorbance |  | 10 µM, 24 h | activity vs control | 94%
O/N=c1\cc2n(-c3ccc(Cl)cc3)c3ccccc3nc-2cc1Nc1ccc(Cl)cc1 | Mycobacteroides abscessus | microbial growth |  | clinical isolate | MIC | > 30 µM
CN(C)c1cc(NC(=O)Cc2ccncc2)c(O)c2c1C[C@H]1C[C@H]3[C@H](N(C)C)C(O)=C(C(N)=O)C(=O)[C@@]3(O)C(O)=C1C2=O | Mycobacteroides abscessus | microbial growth, resazurin | ATCC19977 |  | IC50 | 0.57 µg/mL
CC(C)/N=c1\cc2n(-c3ccc(Cl)cc3)c3ccccc3nc-2cc1Nc1ccc(Cl)cc1 | Mycobacteroides abscessus | microbial growth |  | clinical isolate | MIC | 3.75 µM (≈ 1.78 µg/mL)
O=C(C#Cc1ccc(F)c(F)c1)c1ccc(Cl)cc1 | Pseudomonas aeruginosa | microbial growth, absorbance |  | 100 µM, 24 h | activity vs control | 96%
Clc1ccc(Nc2cc3nc4ccccc4n(-c4ccc(Cl)cc4)c-3c/c2=N\OCc2ccccc2)cc1 | Mycobacteroides abscessus | microbial growth |  | clinical isolate | MIC | > 30 µM
CN(C)c1cc(NC(=O)CNC(C)(C)C)c(O)c2c1C[C@H]1C[C@H]3[C@H](N(C)C)C(O)=C(C(N)=O)C(=O)[C@@]3(O)C(O)=C1C2=O | Mycobacteroides abscessus | microbial growth, resazurin | ATCC19977 |  | IC50 | 0.28 µg/mL
